{"source": "ChEMBL document CHEMBL1147590", "about": "“Synthesis and antitumor activity of s-tetrazine derivatives” (Bioorg Med Chem Lett, 2004)", "key": {"P388 [1]": {"test_system": "P388", "assay": "Rate of inhibition of P388 tumor cell growth at a concentration of 0.781 uM", "type": "functional, Mus musculus", "summary_of_the_method": "(§1)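 P-388 tumour cell growth inhibition was read out in vitro by the MTT method.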"}, "A549 [2]": {"test_system": "A549", "assay": "Rate of inhibition of A-549 tumor cell growth at a concentration of 0.0625 uM", "type": "functional, Homo sapiens", "summary_of_the_method": "(§2)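 A-549 tumour cell growth inhibition was measured in vitro by the SRB (sulforhodamine B) method.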"}, "P388 [3]": {"test_system": "P388", "assay": "Rate of inhibition of P388 tumor cell growth at a concentration of 3.125 uM", "type": "functional, Mus musculus", "summary_of_the_method": "as §1"}, "P388 [4]": {"test_system": "P388", "assay": "Rate of inhibition of P388 tumor cell growth at a concentration of 1.563 uM", "type": "functional, Mus musculus", "summary_of_the_method": "as §1"}, "MCF7 [5]": {"test_system": "MCF7", "assay": "Inhibitory concentration of compound against MCF-7 cell line", "type": "functional, cell-based", "settings": "Homo sapiens"}, "A549 [6]": {"test_system": "A549", "assay": "In vitro rate of inhibition of A-549 tumor cell growth at 10E-8 mol/L", "type": "functional, Homo sapiens", "settings": "at 0.01 µM"}, "Bel-7402 [7]": {"test_system": "Bel-7402", "assay": "Rate of inhibition of Bel-7402 tumor cell growth at a concentration of 1.25 uM", "type": "functional, Homo sapiens"}, "A549 [8]": {"test_system": "A549", "assay": "Rate of inhibition of A-549 tumor cell growth at a concentration of 0.125 uM", "type": "functional, Homo sapiens", "summary_of_the_method": "as §2"}, "MCF7 [9]": {"test_system": "MCF7", "assay": "Rate of inhibition of MCF-7 tumor cell growth at a concentration of 1.0 uM", "type": "functional, Homo sapiens"}, "A549 [10]": {"test_system": "A549", "assay": "Inhibitory concentration of compound against A-549 cell line", "type": "functional, cell-based", "settings": "Homo sapiens", "summary_of_the_method": "as §2"}, "Bel-7402 [11]": {"test_system": "Bel-7402", "assay": "Inhibitory concentration of compound against Bel-7402 cell line", "type": "functional, cell-based", "settings": "Homo sapiens"}, "A549 [12]": {"test_system": "A549", "assay": "Rate of inhibition of A-549 tumor cell growth at a concentration of 1 uM", "type": "functional, Homo sapiens", "summary_of_the_method": "as §2"}, "P388 [13]": {"test_system": "P388", "assay": "Rate of inhibition of P388 tumor cell growth at a concentration of […] uM", "type": "functional, Mus musculus", "summary_of_the_method": "as §1"}, "Bel-7402 [14]": {"test_system": "Bel-7402", "assay": "Rate of inhibition of Bel-7402 tumor cell growth at a concentration of 0.625 uM", "type": "functional, Homo sapiens"}, "MCF7 [15]": {"test_system": "MCF7", "assay": "Rate of inhibition of MCF-7 tumor cell growth at a concentration of 0.125 uM", "type": "functional, Homo sapiens"}, "A549 [16]": {"test_system": "A549", "assay": "In vitro rate of inhibition of A-549 tumor cell growth at 10E-4 mol/L", "type": "functional, Homo sapiens", "settings": "at 100 µM"}, "P388 [17]": {"test_system": "P388", "assay": "In vitro rate of inhibition of P388 tumor cell growth at 10E-7 mol/L", "type": "functional, Mus musculus", "settings": "at 0.1 µM"}, "A549 [18]": {"test_system": "A549", "assay": "Rate of inhibition of A-549 tumor cell growth at a concentration of 0.5 uM", "type": "functional, Homo sapiens", "summary_of_the_method": "as §2"}, "A549 [19]": {"test_system": "A549", "assay": "In vitro rate of inhibition of A-549 tumor cell growth at 10E-7 mol/L", "type": "functional, Homo sapiens", "settings": "at 0.1 µM"}, "P388 [20]": {"test_system": "P388", "assay": "In vitro rate of inhibition of P388 tumor cell growth at 10E-5 mol/L", "type": "functional, Mus musculus", "settings": "at 10 µM"}, "A549 [21]": {"test_system": "A549", "assay": "In vitro rate of inhibition of A-549 tumor cell growth at 10E-6 mol/L", "type": "functional, Homo sapiens", "settings": "at 1 µM"}, "A549 [22]": {"test_system": "A549", "assay": "Rate of inhibition of A-549 tumor cell growth at a concentration of 0.25 uM", "type": "functional, Homo sapiens", "summary_of_the_method": "as §2"}, "P388 [23]": {"test_system": "P388", "assay": "In vitro rate of inhibition of P388 tumor cell growth at 10E-4 mol/L", "type": "functional, Mus musculus", "settings": "at 100 µM"}, "P388 [24]": {"test_system": "P388", "assay": "In vitro rate of inhibition of P388 tumor cell growth at 10E-8 mol/L", "type": "functional, Mus musculus", "settings": "at 0.01 µM"}, "Bel-7402 [25]": {"test_system": "Bel-7402", "assay": "Rate of inhibition of Bel-7402 tumor cell growth at a concentration of 0.313 uM", "type": "functional, Homo sapiens"}, "P388 [26]": {"test_system": "P388", "assay": "In vitro rate of inhibition of P388 tumor cell growth at 10E-6 mol/L", "type": "functional, Mus musculus", "settings": "at 1 µM"}, "MCF7 [27]": {"test_system": "MCF7", "assay": "Rate of inhibition of MCF-7 tumor cell growth at a concentration of 0.5 uM", "type": "functional, Homo sapiens"}, "A549 [28]": {"test_system": "A549", "assay": "In vitro rate of inhibition of A-549 tumor cell growth at 10E-5 mol/L", "type": "functional, Homo sapiens", "settings": "at 10 µM"}, "Bel-7402 [29]": {"test_system": "Bel-7402", "assay": "Rate of inhibition of Bel-7402 tumor cell growth at a concentration of 2.5 uM", "type": "functional, Homo sapiens"}, "MCF7 [30]": {"test_system": "MCF7", "assay": "Rate of inhibition of MCF-7 tumor cell growth at a concentration of 0.25 uM", "type": "functional, Homo sapiens"}, "P388 [31]": {"test_system": "P388", "assay": "Inhibitory concentration of compound against P388 tumor cell growth", "type": "functional, cell-based", "settings": "Mus musculus", "summary_of_the_method": "as §1"}, "Bel-7402 [32]": {"test_system": "Bel-7402", "assay": "Rate of inhibition of Bel-7402 tumor cell growth at a concentration of 5.0 uM", "type": "functional, Homo sapiens"}, "P388 [33]": {"test_system": "P388", "assay": "Rate of inhibition of P388 tumor cell growth at a concentration of 0.195 uM", "type": "functional, Mus musculus", "summary_of_the_method": "as §1"}}, "data": [{"smiles": "CC1=NN(C(=O)Nc2cccc(C)c2)C(C)=NN1C(=O)Nc1cccc(C)c1", "values": [{"measurement": "Rate of inhibition", "setting": "P388 [1]", "value": 83.1, "unit": "%"}, {"measurement": "Rate of inhibition", "setting": "A549 [2]", "value": 0, "unit": "%"}, {"measurement": "Rate of inhibition", "setting": "P388 [3]", "value": 97.3, "unit": "%"}, {"measurement": "Rate of inhibition", "setting": "P388 [4]", "value": 91.1, "unit": "%"}, {"measurement": "IC50", "setting": "MCF7 [5]", "value": 500, "unit": "nM"}, {"measurement": "Rate of inhibition", "setting": "A549 [6]", "value": 80.3, "unit": "%"}, {"measurement": "Rate of inhibition", "setting": "Bel-7402 [7]", "value": 77.8, "unit": "%"}, {"measurement": "Rate of inhibition", "setting": "A549 [8]", "value": 0, "unit": "%"}, {"measurement": "Rate of inhibition", "setting": "MCF7 [9]", "value": 71.2, "unit": "%"}, {"measurement": "IC50", "setting": "A549 [10]", "value": 700, "unit": "nM"}, {"measurement": "IC50", "setting": "Bel-7402 [11]", "value": 600, "unit": "nM"}, {"measurement": "Rate of inhibition", "setting": "A549 [12]", "value": 93.6, "unit": "%"}, {"measurement": "Rate of inhibition", "setting": "P388 [13]", "value": 55.4, "unit": "%"}, {"measurement": "Rate of inhibition", "setting": "Bel-7402 [14]", "value": 54.2, "unit": "%"}, {"measurement": "Rate of inhibition", "setting": "MCF7 [15]", "value": 1.1, "unit": "%"}, {"measurement": "Rate of inhibition", "setting": "A549 [16]", "value": 84.8, "unit": "%"}, {"measurement": "Rate of inhibition", "setting": "P388 [17]", "value": 96.8, "unit": "%"}, {"measurement": "Rate of inhibition", "setting": "A549 [18]", "value": 36.6, "unit": "%"}, {"measurement": "Rate of inhibition", "setting": "A549 [19]", "value": 81.8, "unit": "%"}, {"measurement": "Rate of inhibition", "setting": "P388 [20]", "value": 96.8, "unit": "%"}, {"measurement": "Rate of inhibition", "setting": "A549 [21]", "value": 80.3, "unit": "%"}, {"measurement": "Rate of inhibition", "setting": "A549 [22]", "value": 0, "unit": "%"}, {"measurement": "Rate of inhibition", "setting": "P388 [23]", "value": 96.8, "unit": "%"}, {"measurement": "Rate of inhibition", "setting": "P388 [24]", "value": 96.8, "unit": "%"}, {"measurement": "Rate of inhibition", "setting": "Bel-7402 [25]", "value": 27.4, "unit": "%"}, {"measurement": "Rate of inhibition", "setting": "P388 [26]", "value": 98.4, "unit": "%"}, {"measurement": "Rate of inhibition", "setting": "MCF7 [27]", "value": 64.3, "unit": "%"}, {"measurement": "Rate of inhibition", "setting": "A549 [28]", "value": 83.3, "unit": "%"}, {"measurement": "Rate of inhibition", "setting": "Bel-7402 [29]", "value": 89, "unit": "%"}, {"measurement": "Rate of inhibition", "setting": "MCF7 [30]", "value": 35.7, "unit": "%"}, {"measurement": "IC50", "setting": "P388 [31]", "value": 600, "unit": "nM"}, {"measurement": "Rate of inhibition", "setting": "Bel-7402 [32]", "value": 87.8, "unit": "%"}, {"measurement": "Rate of inhibition", "setting": "P388 [33]", "value": 2.3, "unit": "%"}]}]}
